Reference: paper PMC3262149 (Angewandte Chemie (International Ed. in English), 2011)
Square brackets hold non-standard residues; d marks the D form. Side chains are listed from the residue outwards. Peptide text beside a SMILES is read from it. * marks the point of attachment. X1 = O=C(CCS[C@@H]1O[C@H](CO)[C@H](O)[C@H](O)[C@H]1O)*; βGal = OC[C@H]1O[C@@H](*)[C@H](O)[C@@H](O)[C@H]1O; Mpa = O=C(O)CCS

Legend:
[1] = target: T1, P. aeruginosa lectin LecA (Pseudomonas aeruginosa, UniProt Q05097); experiment: Isothermal titration calorimetry; type: binding; conditions: for n′ (stoichiometry, number of occupied lectin galactose binding sites per dendrimer) / ΔH / −T ΔS / r.p./n = (Kd(D-galactose)/Kd(ligand))/n: ITC; for n′ (stoichiometry, number of occupied lectin galactose binding sites per dendrimer) / ΔH / −T ΔS: 0.1 M Tris base, pH 7.5, 25 mM CaCl2, 25 °C, average of two independent runs; for r.p./n = (Kd(D-galactose)/Kd(ligand))/n: relative to D-galactose, per galactose residue
T1 sequence (Q05097 1-122): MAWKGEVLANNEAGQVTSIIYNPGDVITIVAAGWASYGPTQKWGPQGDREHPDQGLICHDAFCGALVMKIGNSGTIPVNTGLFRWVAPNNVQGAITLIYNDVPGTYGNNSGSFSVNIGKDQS

[2] = target: T1, P. aeruginosa lectin LecA; experiment: Hemagglutination inhibition assay; type: biochemical; conditions: relative to D-galactose
How it was run: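 Twofold serial dilutions of test compound were preincubated with LecA for 30 min at 4 °C. Rabbit erythrocytes (5 % solution in PBS) were then added and incubated 1 h at RT. MIC was taken as the highest dilution giving complete inhibition of hemagglutination.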

n′ (stoichiometry, number of occupied lectin galactose binding sites per dendrimer) [1]	ΔH [1] [kJ/mol]	−T ΔS [1] [kJ/mol]	r.p./n, relative potency per galactose residue = (MIC(D-galactose)/MIC(ligand))/n [2]	r.p./n = (Kd(D-galactose)/Kd(ligand))/n [1]	Structure (SMILES)	Kd [1] [µM]
1.1±0.1	-35.1 ± 0.42	9.62 ± 1.7			O=C[C@H](O)[C@@H](O)[C@@H](O)[C@H](O)CO [D-galactose]	
1.1±0.1	-37.2 ± 2.1	11.7 ± 2.1	2.8	2.7	CC(C)S[C@@H]1O[C@H](CO)[C@H](O)[C@H](O)[C@H]1O [IPTG, isopropyl-β-thiogalactoside]	
0.9±0	-41.8 ± 0.42	14.2 ± 0.42	5.7	6.2	O=[N+]([O-])c1ccc(O[C@@H]2O[C@H](CO)[C@H](O)[C@H](O)[C@H]2O)cc1 [NPG, p-nitrophenyl-β-galactoside]	

Structure (SMILES)	n′ (stoichiometry, number of occupied lectin galactose binding sites per dendrimer) [1]	ΔH [1] [kJ/mol]	−T ΔS [1] [kJ/mol]	r.p./n, relative potency per galactose residue = (MIC(D-galactose)/MIC(ligand))/n [2]	r.p./n = (Kd(D-galactose)/Kd(ligand))/n [1]	Kd [1] [µM]
CC[C@H](C)[C@H](NC(=O)[C@H](CCCCN)NC(=O)[C@H](Cc1ccccc1)NC(=O)[C@H](CCCCNC(=O)[C@H](CC(C)C)NC(=O)[C@@H]1CCCN1C(=O)[C@H](CCCCN)NC(=O)CCS[C@@H]1O[C@H](CO)[C@H](O)[C@H](O)[C@H]1O)NC(=O)[C@H](CC(C)C)NC(=O)[C@@H]1CCCN1C(=O)[C@H](CCCCN)NC(=O)CCS[C@@H]1O[C@H](CO)[C@H](O)[C@H](O)[C@H]1O)C(N)=O [GalBG1] ([Mpa](βGal)KPLK([Leu-Pro-Lys-X1])FKI-NH2)	2.5±0.3	-34.7 ± 1.7	2.9 ± 1.7	2.5	20.5	2.1 ± 1
